Assay results as given in ChEMBL document CHEMBL3044908, “Pinolide, a new nonenolide produced by Didymella pinodes , the causal agent of ascochyta blight on Pisum sativum” (J Agric Food Chem, 2012).
Calls of active or inactive are those of the source. The calls are words filed in the database; no cut-off is given here.

Tests used:
Sonchus arvensis = assay: Phytotoxicity against Sonchus arvensis (field sow-thistle) assessed as area of lesions at 1 mg/ml at 20 degC for 4 days; assay type: functional
Outline: (§1)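 Whole plants grown one per pot in 1:1 sand/peat at 20 °C, 12 h light/dark, until about seven leaves. One leaflet detached, placed abaxial side up on 0.4% water agar, epidermis cut (three cuts over 3 mm2). A 20 μL drop of metabolite (5% MeOH in water) applied over cuts, kept at 20 °C, 12 h photoperiod. 3–4 replicates, randomized; 5% MeOH control; lesion area in mm2.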

Cirsium arvense = assay: Phytotoxicity against Cirsium arvense (Canada thistle) assessed as area of lesions at 1 mg/ml at 20 degC for 4 days; assay type: functional; outline: as §1
Vicia faba = assay: Phytotoxicity against Vicia faba assessed as area of lesions at 1 mg/ml at 20 degC for 4 days; assay type: organism-based; details: in vivo, 96 h; outline: as §1
Chenopodium album = assay: Phytotoxicity against Chenopodium album assessed as area of lesions at 1 mg/ml at 20 degC for 4 days; assay type: functional; outline: as §1
Cicer arietinum = assay: Phytotoxicity against Cicer arietinum assessed as area of lesions at 1 mg/ml at 20 degC for 4 days; assay type: organism-based; details: in vivo, 96 h; outline: as §1
Pisum fulvum = assay: Phytotoxicity against Pisum fulvum assessed as area of lesions at 1 mg/ml at 20 degC for 4 days; assay type: organism-based; details: lathyrus fulvus, in vivo, 96 h; outline: as §1
Phaseolus vulgaris = assay: Phytotoxicity against Phaseolus vulgaris assessed as area of lesions at 1 mg/ml at 20 degC for 4 days; assay type: organism-based; details: in vivo, 96 h; outline: as §1
Lathyrus sativus = assay: Phytotoxicity against Lathyrus sativus assessed as area of lesions at 1 mg/ml at 20 degC for 4 days; assay type: organism-based; details: in vivo, 96 h; outline: as §1
Lens culinaris = assay: Phytotoxicity against Lens culinaris assessed as area of lesions at 1 mg/ml at 20 degC for 4 days; assay type: organism-based; details: in vivo, 96 h; outline: as §1
Medicago truncatula = assay: Phytotoxicity against Medicago truncatula assessed as area of lesions at 1 mg/ml at 20 degC for 4 days; assay type: organism-based; details: in vivo, 96 h; outline: as §1
Pisum sativum = assay: Phytotoxicity against Pisum sativum (pea)assessed as area of lesions at 1 mg/ml at 20 degC for 4 days; assay type: organism-based; details: lathyrus oleraceus, in vivo, 96 h; outline: as §1
Lupinus albus = assay: Phytotoxicity against Lupinus albus assessed as area of lesions at 1 mg/ml at 20 degC for 4 days; assay type: organism-based; details: in vivo, 96 h; outline: as §1

Row | SMILES | Activity (Sonchus arvensis) | Activity (Cirsium arvense) | Activity (Vicia faba) | Activity (Chenopodium album) | Activity (Cicer arietinum) | Activity (Pisum fulvum) | Activity (Phaseolus vulgaris) | Activity (Lathyrus sativus) | Activity (Lens culinaris) | Activity (Medicago truncatula) | Activity (Pisum sativum) | Activity (Lupinus albus)
1 | CCC[C@H]1OC(=O)[C@@H](O)CC/C=C/[C@H](O)[C@@H]1O | inactive | inactive | Non-toxic | inactive | Non-toxic | Non-toxic | Non-toxic | Non-toxic | Non-toxic | Non-toxic | Non-toxic | Non-toxic
2 | CCC[C@H]1OC(=O)[C@H](O)CC/C=C/[C@H](O)[C@@H]1O [HERBARUMIN II] | inactive | inactive | Non-toxic | inactive | Non-toxic | Non-toxic | Non-toxic | Non-toxic | Non-toxic | Non-toxic | Non-toxic | Non-toxic
3 | CCC[C@H]1OC(=O)[C@@H](O)CC/C=C/[C@@H](O)[C@@H]1O (relative stereo) [Pinolide] | inactive | inactive | Non-toxic | inactive | Non-toxic | Non-toxic | Non-toxic | Non-toxic | Non-toxic | Non-toxic | Non-toxic | Non-toxic
4 | C/C=C/C=C/C(=O)O[C@H]1CC/C=C/[C@H](O)[C@H](O)[C@@H](CCC)OC1=O [PINOLIDOXIN] | 23.6 mm2 | 25 mm2 | 7.2 mm2 | 47.8 mm2 | 9.1 mm2 | 21.5 mm2 | 34 mm2 | 41.9 mm2 | 45.5 mm2 | 49.2 mm2 | 45.5 mm2 | 73.6 mm2
